PGC1a Ac signal: raises PGC1a acetylation signal in U2OS cells. U2OS PGC1a acetylation AlphaScreen, overnight. activation, % at 15.6 µM. 350,000 compounds, 0.21% hits. AID 651723;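 active means every replicate reaching activation of at least 50%, whatever the mean replicate activation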;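 further: hits raise the AlphaScreen acetylation signal above neutral controls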
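detection = AlphaScreen lysate read | assay system = U2OS cells expressing flag-PGC1a plus GCN5 | input = 7000 cells/well | dosing = one concentration | times = compound overnight at 37 °C, each detection step 1 h RT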
* hit, by the source's call. The list is a sample of the results.

SMILES | PGC1a Ac signal
C[C@H]1CN([C@@H](C)CO)C(=O)c2cc(NC(=O)Nc3cccc4ccccc34)ccc2O[C@H]1CN(C)S(=O)(=O)c1ccc(Cl)cc1 | -41
C[C@@H]1CN([C@H](C)CO)C(=O)c2cc(NS(C)(=O)=O)ccc2O[C@@H]1CN(C)S(=O)(=O)c1ccc(Cl)cc1 | -42
Cc1ccc(C(=O)NNC(=O)c2cccc(Br)c2)cc1 | -63
C[C@H]1CN([C@@H](C)CO)S(=O)(=O)c2ccc(C#CC3CCCCC3)cc2O[C@@H]1CN(C)Cc1cccnc1 | -64
COc1ccc(C[C@@H]2OC3(C=CC(=O)C=C3)O[C@H]2Cc2ccc(OC)cc2)cc1 | -90
O=C(O)COc1ccc(/C=C2/SC(=S)N(Cc3ccccc3)C2=O)cc1 | -72
Cc1ccc(C)c(NC(=S)Nc2cccc3cnccc23)c1 | -51
Cc1ccc(Sc2ncnc3onc(C)c23)c(C)c1 | -42
COC(=O)c1cccc2c1-c1ccccc1/C2=N/O | -75
CCc1nc2c(OCc3ccc(S(C)(=O)=O)cc3)cccn2c1N(C)C(=O)c1ccccc1F | -45
O=Nc1ccc(O)c2ncccc12 | 245*
O=C(N/N=C/C=C\c1ccccc1[N+](=O)[O-])c1cccnc1 | -42
COc1ccc(Cn2nnnc2C(C(C)C)N(Cc2ccco2)Cc2cccs2)cc1 (centres undefined) | 56*
CC1(Cc2cc(Cl)ccc2C(F)(F)F)C(=O)Nc2ccc(S(=O)(=O)NC3CCCCC3)cc21 (centres undefined) | 86*
CCOc1ccc(N2C(=O)Cc3ccccc3C2=O)cc1 | -43
COc1ccc(C(=C(CC(=O)O)C(=O)OC(C)(C)C)c2cc(OC)c(OC)c(OC)c2)cc1OC | -47
Cc1c(Cl)cccc1N=Cc1ccc([N+](=O)[O-])s1 | 102*
C[C@@H]1CN([C@H](C)CO)C(=O)CCCn2nncc2CO[C@H]1CN(C)S(=O)(=O)c1cn(C)cn1 | -105
Cc1occc1C(=O)N/N=C/C(Br)=C/c1ccccc1 | 164*
CO[C@@H]1CN(C)C(=O)c2cc(NS(=O)(=O)c3ccc(Cl)cc3)ccc2OC[C@H](C)N(C)C[C@H]1C | -60
O=C(Cn1ncc(Cl)c(Cl)c1=O)NCC1CCCCC1 | 151*
C[C@@H]1CN([C@@H](C)CO)C(=O)CCCn2nncc2CO[C@H]1CN(C)Cc1ccc(O)cc1 | -45
N=c1sccn1CC(=O)Nc1ccccc1Sc1ccccc1 | -73
CCCCS(=O)(=O)/C=C\C=C/S(=O)(=O)CCCC | -97
O=C1C2C3CCC(C3)C2C(=O)N1CNc1ccc(F)cc1 (centres undefined) | -47
SMILES | PGC1a Ac signal
CC12CC(c3ccccc3O1)N(C(=O)c1ccc(Br)o1)C(=O)N2c1ccccc1 (centres undefined) | -44
Cc1cc2cc3c(cc2nc1SCC(=O)OC(C)C)OCCO3 | 95*
Cc1ccc(NC2=C([N+](=O)[O-])CS(=O)(=O)C2)cc1 | 218*
O=C(C[C@@H]1C=C[C@@H](NC(=O)Nc2ccc(F)cc2)[C@@H](CO)O1)NCCN1CCCC1 | -48
CCOc1ccc(CC(=O)Nc2ccc(NC(=O)c3ccco3)cc2)cc1OCC | 133*
Cc1nc(SCC(=O)OCc2ccccc2)c(C#N)c(-c2ccccc2)c1C(=O)Nc1ccccc1 | 57*
COCC#Cc1ccc2c(c1)O[C@H](CN(C)C(=O)CN(C)C)[C@@H](C)CN([C@@H](C)CO)S2(=O)=O | -58
Cc1cc(C(F)(F)F)n(-c2nc(C(=O)NNS(=O)(=O)c3ccccc3[N+](=O)[O-])cs2)n1 | -110
COCC(=O)NCc1nc2ccccc2n1Cc1ccccc1F | -47
COc1cccc(-n2c(-c3cccc(S(=O)(=O)N(C)C)c3)n[nH]c2=S)c1 | -56
Cc1ccc(O)c(NC(=O)c2ccc3c(c2)C(=O)N(CC(C)C)C3=O)c1 | -44
COc1ccc(NC(=O)N[C@H]2CC[C@@H](CCn3cc(-c4ccccc4F)nn3)O[C@H]2CO)cc1 | -50
COc1cc(-c2nnn(CC#N)n2)ccc1OCc1ccccc1 | 212*
CN(C)C(=O)c1ccc(-c2ccc([C@@H]3[C@H]4CN(C(=O)CC5CC5)CC(=O)N4[C@H]3CO)cc2)cc1 | -47
O=C(N/N=C/c1ccc(O)c2ncccc12)c1cccc(Br)c1 | -67
Cc1noc(C)c1NC(=O)N(C)C[C@H]1Oc2c(NC(=O)c3nc4ccccc4s3)cccc2C(=O)N([C@H](C)CO)C[C@H]1C | -54
Cc1cc(C)c(S(=O)(=O)Nc2ccccc2-c2ccccc2)c(C)c1 | 79*
C[C@H]1CCCCO[C@H](CN(C)C(=O)Nc2cccc3ccccc23)[C@@H](C)CN([C@@H](C)CO)C(=O)c2cc(N(C)C)ccc2O1 | 65*
N#C/C(=C(/O)c1cc2ccccc2o1)c1nc2ccccc2s1 | -44
CCCCCCNC(=O)c1ncn[nH]1 | -41
Cc1cc(C)c(C#N)c(N2CCN(c3ccccc3)CC2)n1 | -49
COc1cc(CN2CC3(CCN(S(=O)(=O)c4cccs4)CC3)c3c(n(C)c4cc(OC)ccc34)[C@H]2CO)cc(OC)c1 | 63*
COc1cccc(C(=O)N/N=C/C(Br)=C/c2ccccc2)c1 | 101*

Screening data: PubChem BioAssay, Broad Institute
